Experimental data: ChEMBL document CHEMBL1126572, “Synthesis and pharmacological activity of a series of dihydro-1H-pyrrolo[1,2-a]imidazole-2,5(3H,6H)-diones, a novel class of potent cognition enhancers” (J Med Chem, 1993)

Assays:
Rattus norvegicus [1] = experiment: Percent reversal of scopolamine-induced amnesia rat following 10 mg/kg i.p.; format: functional; conditions: route intraperitoneal
Summary of the method: (§1)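 Male Wistar rats, 200–220 g, acclimatised ≥1 week; one-trial step-through passive avoidance in two-compartment box with electrifiable grid floor. Scopolamine hydrobromide 0.66 mg/kg sc 60 min before learning, test compound or vehicle 30 min before scopolamine; 45 rats per experiment split into saline, scopolamine and treated groups. % amnesia reversal computed from group retention; Fisher's exact test versus scopolamine group.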

Rattus norvegicus [2] = experiment: Percent reversal of scopolamine-induced amnesia rat at 0.3 mg/kg ip; format: functional; conditions: route intraperitoneal; summary of the method: as §1
Rattus norvegicus [3] = experiment: Percent reversal of scopolamine-induced amnesia rat at 30 mg/kg po; format: functional; summary of the method: as §1
Rattus norvegicus [4] = experiment: Percent reversal of scopolamine-induced amnesia rat at 1.0 mg/kg po; format: functional; summary of the method: as §1
Rattus norvegicus [5] = experiment: Percent reversal of scopolamine-induced amnesia rat at 10 mg/kg po; format: functional; summary of the method: as §1
Rattus norvegicus [6] = experiment: Percent reversal of scopolamine-induced amnesia rat following 1.0 mg/kg i.p.; format: functional; conditions: route intraperitoneal; summary of the method: as §1
Rattus norvegicus [7] = experiment: Percent reversal of scopolamine-induced amnesia rat at 0.1 mg/kg ip; format: functional; conditions: route intraperitoneal; summary of the method: as §1
Rattus norvegicus [8] = experiment: Tested for running time in radial maze test in rats on the day of treatment at 1 mg/kg sc along with Scopolamine at 50 ug/kg sc; format: functional; conditions: route subcutaneous
Summary of the method: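 Male Wistar rats (2 months, 250 g) food-restricted to 80–85% body weight, trained in eight-arm radial maze to criterion (≤9 choices, 3 consecutive days). Scopolamine 50 μg/kg sc 60 min and compound (saline, 2 mL/kg) 90 min before test; mean running time = total running time/total choices, video-tracked; compared with performance on days before and after treatment.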

Rattus norvegicus [9] = experiment: Percent reversal of scopolamine-induced amnesia rat at 0.3 mg/kg po; format: functional; summary of the method: as §1
Rattus norvegicus [10] = experiment: Tested for running time in radial maze test in rat on the day before treatment at 1 mg/kg sc along with Scopolamine at 50 ug/kg sc; format: functional; conditions: route subcutaneous
Summary of the method: (§2)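 Eight-arm radial maze in male Wistar rats (2 months old, 250 g) held at 80-85% body weight and trained to ≤9 choices for 3 consecutive days. Scopolamine was given sc 60 min pre-test and the drug sc in isotonic saline 90 min pre-test. Position was video-tracked. Mean running time (s) was total task time divided by number of choices.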

Rattus norvegicus [11] = experiment: Tested for efficiency in responding in radial maze test in rat on the day after treatment at 1 mg/kg sc along with Scopolamine at 50 ug/kg sc; format: functional; conditions: route subcutaneous
Rattus norvegicus [12] = experiment: Tested for efficiency in responding in radial maze test in rat on the day of treatment at 1 mg/kg sc along with Scopolamine at 50 ug/kg sc; format: functional; conditions: route subcutaneous
Summary of the method: (§3)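 Male Wistar rats (2 months old, 250 g), food-restricted to 80-85% body weight, were trained daily in an eight-arm radial maze to criterion (≤9 choices on 3 consecutive days). Scopolamine was given sc 60 min before testing and the test drug sc in saline 90 min before. Treatments were ≥3 days apart with retraining. Efficiency was scored as 8/total choices × 100.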

Rattus norvegicus [13] = experiment: Tested for running time in radial maze test in rat on the day after treatment at 1 mg/kg sc along with Scopolamine at 50 ug/kg sc; format: functional; conditions: route subcutaneous; summary of the method: as §2
Rattus norvegicus [14] = experiment: Tested for efficiency in responding in radial maze test in rat on the day before treatment at 1 mg/kg sc along with Scopolamine at 50 ug/kg sc; format: functional; conditions: route subcutaneous; summary of the method: as §3
[15] = Basicity was assessed from pKB; format: ADME
Rattus norvegicus [16] = experiment: Tested for running time in radial maze test in rat on the day of treatment at 1 mg/kg sc along with Scopolamine at 50 ug/kg sc; format: functional; conditions: route subcutaneous; summary of the method: as §2

## CC1C(=O)NC2(C)CCC(=O)N12 (stereo in doubt; 18 (S))
Rattus norvegicus [1]; 10 mg/kg
  Reversal: 44%
Rattus norvegicus [2]; 0.3 mg/kg
  Reversal: 10%
Rattus norvegicus [3]
  Reversal: 37%
Rattus norvegicus [4]; 1 mg/kg
  Reversal: 21%
Rattus norvegicus [5]; 10 mg/kg
  Reversal: 26%
Rattus norvegicus [6]; 1 mg/kg
  Reversal: 65%

## CC12CCC(=O)N1CC(=O)N2 (stereo not drawn)
Rattus norvegicus [1]
  Reversal: 46%
Rattus norvegicus [2]
  Reversal: 0%
Rattus norvegicus [3]
  Reversal: 26%
Rattus norvegicus [5]
  Reversal: 0%
Rattus norvegicus [6]
  Reversal: 40%

## O=C1NC2CCC(=O)N2C1CO (stereo not drawn)
Rattus norvegicus [2]
  Reversal: 30%
Rattus norvegicus [3]
  Reversal: 0%
Rattus norvegicus [4]
  Reversal: 0%
Rattus norvegicus [7]
  Reversal: 3%
Rattus norvegicus [5]
  Reversal: 42%
Rattus norvegicus [6]
  Reversal: 38%

## O=C1CN2C(=O)CCC2N1 (stereo not drawn) [DIMIRACETAM]
Rattus norvegicus [1]
  Reversal: 70%
Rattus norvegicus [2]
  Reversal: 16%
Rattus norvegicus [8]
  Time: 34.6 s
Rattus norvegicus [9]
  Reversal: 28%
Rattus norvegicus [3]
  Reversal: 40%
Rattus norvegicus [10]
  Time: 16.6 s
Rattus norvegicus [11]
  Efficiency: 88.6%
Rattus norvegicus [4]
  Reversal: 75%
Rattus norvegicus [5]
  Reversal: 60%
Rattus norvegicus [12]
  Efficiency: 75.6%
Rattus norvegicus [6]
  Reversal: 68%
Rattus norvegicus [13]
  Time: 19.6 s
Rattus norvegicus [14]
  Efficiency: 96.3%

## O=C1CN2C(=O)CCCCC2N1 (stereo not drawn)
Rattus norvegicus [1]
  Reversal: 12%
Rattus norvegicus [6]
  Reversal: 22%

## NC(=O)CN1C(=O)CN2C(=O)CCC12 (stereo not drawn)
Rattus norvegicus [1]
  Reversal: 62%
Rattus norvegicus [4]
  Reversal: 0%
Rattus norvegicus [5]
  Reversal: 9%
Rattus norvegicus [6]
  Reversal: 49%

## NC(=O)CN1CC(O)CC1=O (stereo not drawn) [OXIRACETAM]
Rattus norvegicus [1]
  Reversal: 53%
Rattus norvegicus [3]
  Reversal: 69%
Rattus norvegicus [5]
  Reversal: 27%
Rattus norvegicus [6]
  Reversal: 12%

## CCOC(=O)C12CCC(=O)N1CC(=O)N2 (stereo not drawn)
Rattus norvegicus [1]
  Reversal: 62%
Rattus norvegicus [4]
  Reversal: 0%
Rattus norvegicus [5]
  Reversal: 0%
Rattus norvegicus [6]
  Reversal: 25%

## CCN1C(=O)CN2C(=O)CCC12 (stereo not drawn)
Rattus norvegicus [1]
  Reversal: 0%
Rattus norvegicus [6]
  Reversal: 0%

## O=C1NC2CCC(=O)N2[C@H]1Cc1ccccc1 (stereo partly drawn)
Rattus norvegicus [1]
  Reversal: 0%
Rattus norvegicus [2]
  Reversal: 53%
Rattus norvegicus [9]
  Reversal: 0%
Rattus norvegicus [3]
  Reversal: 7%
Rattus norvegicus [4]
  Reversal: 42%
Rattus norvegicus [7]
  Reversal: 0%
Rattus norvegicus [5]
  Reversal: 0%
Rattus norvegicus [6]
  Reversal: 53%

## CC1C(=O)NC2CCC(=O)N21 (racemic)
Rattus norvegicus [1]
  Reversal: 38%
Rattus norvegicus [4]
  Reversal: 9%
Rattus norvegicus [5]
  Reversal: 33%
Rattus norvegicus [6]
  Reversal: 38%

## O=C1CN2C(=O)CCCC2N1 (stereo not drawn)
Rattus norvegicus [1]
  Reversal: 27%
Rattus norvegicus [4]
  Reversal: 0%
Rattus norvegicus [5]
  Reversal: 0%
Rattus norvegicus [6]
  Reversal: 27%

## NC(=O)C12CCC(=O)N1CC(=O)N2 (stereo not drawn)
Rattus norvegicus [1]
  Reversal: 38%
Rattus norvegicus [2]
  Reversal: 38%
Rattus norvegicus [4]
  Reversal: 0%
Rattus norvegicus [5]
  Reversal: 0%
Rattus norvegicus [6]
  Reversal: 62%

## CC(=O)N1C(=O)CN2C(=O)CCC21 (stereo not drawn)
Rattus norvegicus [1]
  Reversal: 0%
Rattus norvegicus [6]
  Reversal: 0%

## CCOC(=O)CN1C(=O)CN2C(=O)CCC12 (stereo not drawn)
Rattus norvegicus [1]
  Reversal: 0%
Rattus norvegicus [6]
  Reversal: 3%

## NC(=O)CNCc1ccccc1
[15]
  pKB: 7.2

## CC1C(=O)NC2(C)CCC(=O)N12 (racemic)
Rattus norvegicus [1]; 10 mg/kg
  Reversal: 0%
Rattus norvegicus [2]; 0.3 mg/kg
  Reversal: 30%
Rattus norvegicus [4]; 1 mg/kg
  Reversal: 17%
Rattus norvegicus [5]; 10 mg/kg
  Reversal: 42%
Rattus norvegicus [6]; 1 mg/kg
  Reversal: 38%

## O=C1CCC2N1CC(=O)N2C(=O)OCc1ccccc1 (stereo not drawn)
Rattus norvegicus [1]
  Reversal: 12%
Rattus norvegicus [6]
  Reversal: 31%

## O=C1NC2CCC(=O)N2[C@@H]1Cc1ccccc1 (stereo partly drawn)
Rattus norvegicus [1]
  Reversal: 0%
Rattus norvegicus [2]
  Reversal: 42%
Rattus norvegicus [7]
  Reversal: 15%
Rattus norvegicus [6]
  Reversal: 19%

## O=C1CN2C(=O)CCC2(C(=O)O)N1 (stereo not drawn)
Rattus norvegicus [1]
  Reversal: 53%
Rattus norvegicus [4]
  Reversal: 1%
Rattus norvegicus [5]
  Reversal: 33%
Rattus norvegicus [6]
  Reversal: 14%

## CN1[C@@H]2C[C@@H](OC(=O)[C@H](CO)c3ccccc3)C[C@H]1[C@@H]1O[C@@H]12 [SCOPOLAMINE]
Rattus norvegicus [16]
  Time: 34.6 s
Rattus norvegicus [10]
  Time: 14.3 s
Rattus norvegicus [11]
  Efficiency: 83.9%
Rattus norvegicus [12]
  Efficiency: 63.9%
Rattus norvegicus [13]
  Time: 19.6 s
Rattus norvegicus [14]
  Efficiency: 87.3%

## CC(C)CC1C(=O)NC2CCC(=O)N21 (stereo not drawn)
Rattus norvegicus [1]
  Reversal: 0%
Rattus norvegicus [6]
  Reversal: 3%

## C[C@H]1C(=O)NC2CCC(=O)N21 (stereo partly drawn)
Rattus norvegicus [1]
  Reversal: 3%
Rattus norvegicus [2]
  Reversal: 0%
Rattus norvegicus [6]
  Reversal: 52%
